Measurements as given in ChEMBL document CHEMBL1152917, “Benzothiophene piperazine and piperidine urea inhibitors of fatty acid amide hydrolase (FAAH)” (2009).
The source made the active and inactive calls.

How the values were obtained:
[1] = target: T1, Fatty-acid amide hydrolase 1 (Mus musculus) (UniProt O08914); assay: Inhibition of histidine6-tagged FAAH from mouse kidney proteomes at 10 to 100 uM; type: tissue-based
T1 sequence (whole entry): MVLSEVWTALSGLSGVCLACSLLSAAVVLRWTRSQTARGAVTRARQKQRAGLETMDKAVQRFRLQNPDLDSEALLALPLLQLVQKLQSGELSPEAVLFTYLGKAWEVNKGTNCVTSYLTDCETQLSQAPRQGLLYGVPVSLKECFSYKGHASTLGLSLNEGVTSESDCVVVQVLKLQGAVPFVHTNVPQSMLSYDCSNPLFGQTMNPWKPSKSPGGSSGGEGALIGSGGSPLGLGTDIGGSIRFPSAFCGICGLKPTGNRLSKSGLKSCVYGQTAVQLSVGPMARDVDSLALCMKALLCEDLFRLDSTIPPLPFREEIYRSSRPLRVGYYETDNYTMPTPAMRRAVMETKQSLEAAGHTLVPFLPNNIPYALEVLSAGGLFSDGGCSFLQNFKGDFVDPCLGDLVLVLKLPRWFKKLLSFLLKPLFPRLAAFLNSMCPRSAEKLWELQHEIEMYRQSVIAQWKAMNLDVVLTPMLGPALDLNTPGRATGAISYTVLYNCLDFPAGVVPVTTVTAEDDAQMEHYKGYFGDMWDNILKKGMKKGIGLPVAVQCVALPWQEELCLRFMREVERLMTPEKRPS
In short: (§1)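 Competitive activity-based protein profiling with FP probe labeling of serine hydrolases. Proteomes used: soluble mouse liver, mouse kidney, human liver and human heart, plus human brain membrane. Compounds tested at 100 μM, reference at 10 and 100 μM. Inhibited bands were read by gel; FAAH and off-target labeling were judged by band loss.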

[2] = target: T2, Fatty-acid amide hydrolase 1 (Homo sapiens) (UniProt O00519); assay: Inhibition of histidine6-tagged FAAH from human liver proteomes at 10 to 100 uM; in short: as §1
T2 sequence (whole entry): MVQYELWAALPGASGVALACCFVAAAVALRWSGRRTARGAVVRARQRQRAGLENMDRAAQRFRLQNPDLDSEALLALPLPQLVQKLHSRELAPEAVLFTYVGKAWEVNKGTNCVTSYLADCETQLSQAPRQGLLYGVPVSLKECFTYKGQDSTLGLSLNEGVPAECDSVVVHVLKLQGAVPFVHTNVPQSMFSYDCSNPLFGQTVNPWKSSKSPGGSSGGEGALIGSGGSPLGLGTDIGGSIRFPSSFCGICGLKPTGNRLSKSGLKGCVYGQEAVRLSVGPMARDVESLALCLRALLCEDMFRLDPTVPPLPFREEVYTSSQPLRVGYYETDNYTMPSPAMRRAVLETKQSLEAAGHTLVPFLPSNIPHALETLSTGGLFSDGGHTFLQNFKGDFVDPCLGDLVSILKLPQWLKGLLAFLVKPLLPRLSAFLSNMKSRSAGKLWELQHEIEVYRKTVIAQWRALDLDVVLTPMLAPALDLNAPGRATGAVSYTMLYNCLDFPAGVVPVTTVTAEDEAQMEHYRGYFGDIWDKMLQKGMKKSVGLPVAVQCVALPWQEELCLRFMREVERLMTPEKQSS

[3] = target: T1, Fatty-acid amide hydrolase 1 (Mus musculus); assay: Inhibition of histidine6-tagged FAAH from mouse liver proteomes at 10 to 100 uM; in short: as §1
[4] = target: T2, Fatty-acid amide hydrolase 1 (Homo sapiens); assay: Ratio of Kinact to Ki for histidine6-tagged human FAAH
In short: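 Human FAAH construct: aa 32–579, N-terminal transmembrane-deleted, N-terminal His6 tag, expressed in E. coli and purified to >95% by SDS–PAGE. Potency measured as kinact/Ki in a GDH-coupled FAAH assay in 384-well format. kobs was plotted against [I]; kinact/Ki came from the slope kinact/[Ki(1+[S]/Km)].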

[5] = target: T2, Fatty-acid amide hydrolase 1 (Homo sapiens); assay: Inhibition of histidine6-tagged FAAH from human brain proteomes at 10 to 100 uM; in short: as §1
[6] = target: T3, Fatty-acid amide hydrolase 1 (Rattus norvegicus) (UniProt P97612); assay: Ratio of Kinact to Ki for histidine6-tagged rat FAAH
T3 sequence (whole entry): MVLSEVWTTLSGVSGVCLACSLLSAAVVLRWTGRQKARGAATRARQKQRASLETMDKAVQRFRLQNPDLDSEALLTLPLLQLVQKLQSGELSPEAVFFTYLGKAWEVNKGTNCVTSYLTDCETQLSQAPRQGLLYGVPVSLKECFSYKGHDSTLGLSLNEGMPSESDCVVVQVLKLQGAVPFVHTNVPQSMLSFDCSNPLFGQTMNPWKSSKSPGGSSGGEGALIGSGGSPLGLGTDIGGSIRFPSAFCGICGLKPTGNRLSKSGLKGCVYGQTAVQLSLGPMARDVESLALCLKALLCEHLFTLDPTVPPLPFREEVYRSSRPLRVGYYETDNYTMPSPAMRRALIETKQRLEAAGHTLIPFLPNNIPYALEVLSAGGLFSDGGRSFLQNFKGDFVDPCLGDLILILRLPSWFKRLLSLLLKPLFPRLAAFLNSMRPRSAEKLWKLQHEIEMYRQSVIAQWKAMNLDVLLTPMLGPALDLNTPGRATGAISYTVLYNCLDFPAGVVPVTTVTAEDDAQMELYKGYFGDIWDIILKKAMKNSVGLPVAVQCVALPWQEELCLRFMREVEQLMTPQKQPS
In short: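 Rat FAAH construct: aa 30–579, N-terminal transmembrane-deleted, N-terminal His6 tag, E. coli-expressed and purified to >95% purity. Activity read by a GDH-coupled enzyme assay in 384-well plates. Second-order kinact/Ki was derived from the linear slope of kobs versus [I], correcting with (1+[S]/Km).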

[7] = target: T2, Fatty-acid amide hydrolase 1 (Homo sapiens); assay: Inhibition of histidine6-tagged FAAH from human heart proteomes at 10 to 100 uM; in short: as §1
Rattus norvegicus [8] = assay: Antihyperalgesic activity in complete Freund's adjuvant-induced rat inflammatory pain model assessed as reduction in mechanical allodynia after 4 hrs postdosing; type: functional
In short: (§2)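 Rat CFA inflammatory pain model: complete Freund's adjuvant injected subcutaneously into hind paw plantar surface; testing at day 5 post-injection. Compound given ip at 3, 10 and 30 mg/kg; naproxen 10 mg/kg ip as reference. Mechanical paw weight threshold measured 4 h after dosing, compared with vehicle group; n = 8 rats/group.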

Rattus norvegicus [9] = assay: Antihyperalgesic activity in complete Freund's adjuvant-induced rat inflammatory pain model assessed as reduction in mechanical allodynia at 10 mg/kg, ip; type: functional, organism-based; set-up: dose 10 mg/kg; in short: as §2

Cc1c(CC2CCN(C(=O)Nc3cccnc3)CC2)sc2ccc(F)cc12 was tested, and the inhibition [1] was “Active”, the inhibition [2] was “Active” and the inhibition [3] was “Active”. For the same compound, the Ratio [4] was 4470 M⁻¹ s⁻¹, the inhibition [5] was “Active” and the Ratio [6] was 729 M⁻¹ s⁻¹. For the same compound, the inhibition [7] was “Active”.
COc1ccc(NC(=O)N2CCN(Cc3sc4ccccc4c3C)CC2)cn1 was tested, and the inhibition [1] was “Active”, the inhibition [2] was “Active” and the Activity (Rattus norvegicus [8]) was “Dose-dependent effect”. The minimal effective dose (Rattus norvegicus [8]; read-out: MED) was 10 mg/kg, the inhibition [3] was “Active” and the Ratio [4] was under 10 M⁻¹ s⁻¹. For the same compound, the inhibition [5] was “Active”, the Ratio [6] was 1060 M⁻¹ s⁻¹ and the Activity (Rattus norvegicus [9]) was “Active”. The inhibition [7] was “Active”.
